Source: PMC5595133 (Theranostics, 2017)

Key:
B16 cells = experiment: Cell cycle assay by flow cytometry; type: cell-based, mouse; settings: 50 nM (calculated by free DM1), 12 h
HUVEC cells = experiment: Cell cycle assay by flow cytometry; type: cell-based, human; settings: 50 nM (calculated by free DM1), 12 h
MCF-7 cells = experiment: Cell cycle assay by flow cytometry; type: cell-based, human; settings: 50 nM (calculated by free DM1), 12 h
[1] = In vivo safety examination; design: species or system C57BL/6 mice
How it was run: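 This used the B16 s.c. model in C57BL/6 mice with tail-vein dosing in saline. Body weight was recorded every other day. On day 25 after implantation, 500 μL of blood was taken without heparin and centrifuged (4000 rpm, 5 min); ALT and AST were measured in serum. 20 μL of peripheral blood went for WBC, RBC and platelet counts by autoanalyzer. Heart, liver, spleen, kidney and lung were formalin-fixed, paraffin-embedded, cut at 5 μm and H&E-stained for light microscopy.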

COc1cc2cc(c1Cl)N(C)C(=O)C[C@H](OC(=O)[C@H](C)N(C)C(=O)CCS)[C@]1(C)O[C@H]1[C@H](C)[C@@H]1C[C@@](O)(NC(=O)O1)[C@H](OC)/C=C/C=C(\C)C2 [DM1, Maytansinoid DM1]
percentage of cells in G2/M phase (B16 cells): 58.26% | percentage of cells in G2/M phase (HUVEC cells): 42.23% | percentage of cells in G2/M phase (MCF-7 cells): 57.18% | body weight change versus saline ([1]; B16 tumor-bearing C57BL/6 mice, 400 μg/kg DM1 i.v. every other day x5, n=6): significant body weight loss | H&E histology of major organs (heart, liver, spleen, lung, kidney) ([1]; end of test, 200×): severer organic damages | count of white blood cells (WBC) ([1]; peripheral blood at the end of test, n=6, compared with the normal value): decreased the count | liver function, circulating ALT and AST ([1]; serum on day 25, n=6): obvious hepatic cytolysis
